Reference: article PMC6448596 (Cell reports, 2019)

Key:
[1] = tested on: NOMO-1 cells; assay: Proliferation assay; format: cell-based; conditions: Homo sapiens, NOMO-1, 72 h
How it was run: (§1)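 CellTiter-Glo, 5,000 cells/well. Cells received 0.1% DMSO or at least five two-fold dilutions of test compound (top 50 μM, final DMSO 0.1%), in triplicate wells and ≥2 biological replicates, for 72 h at 37°C. Reagent was added after equilibration to RT, with 30 min dark incubation before luminescence. Signals were normalized to DMSO wells and GI50 obtained by curve fitting. Curve error bars are SEM.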

[2] = tested on: MONO-Mac-6 cells; assay: Proliferation assay; format: cell-based; conditions: Homo sapiens, MONO-MAC-6, 72 h
How it was run: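 MONO-MAC-6 cells were maintained in RPMI with 10% FBS, non-essential amino acids and OPI supplement. CellTiter-Glo used 5,000 cells/well and ≥5 two-fold dilutions from 50 μM (0.1% DMSO final), in triplicate wells with ≥2 biological replicates, over 72 h at 37°C.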

[3] = tested on: MV4:11 cells; assay: Proliferation assay; format: cell-based, human; conditions: Homo sapiens, MV4-11, 72 h, MV4:11, 3 days, mean with SEM
How it was run: as §1

[4] = tested on: MA93 FLT3-ITD cells; assay: Proliferation assay; format: cell-based; conditions: Homo sapiens, 72 h
How it was run: (§2)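 CellTiter-Glo at 2,000 cells/well. MA93 Ras and MA93 FLT3/ITD were maintained in IMDM/20% FBS. Parental MA93 received IMDM/20% FBS plus 10 ng/mL human SCF, TPO, FLT3L, IL3 and IL6. Dosing used ≥5 two-fold dilutions from 50 μM top, 0.1% DMSO final, in triplicate wells with ≥2 biological replicates. Plates ran 72 h at 37°C, followed by 30 min reagent incubation at RT in the dark. GI50 came from DMSO-normalized luminescence.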

[5] = tested on: K562 cells; assay: Proliferation assay; format: cell-based; conditions: Homo sapiens, K562, 72 h
How it was run: as §1

[6] = tested on: RN2 cells; assay: Proliferation assay; format: cell-based, murine; conditions: Mus musculus, 72 h
How it was run: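 Murine RN2 cells were seeded at 2,500/well and exposed to ≥5 two-fold dilutions (top 50 μM, 0.1% DMSO final) in triplicate wells, with ≥2 biological replicates, for 72 h. MTS reagent was added for 1.25 h at 37°C and absorbance read at 490 nm. Values were normalized to DMSO wells and GI50 fitted. Error bars are SEM.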

[7] = tested on: gene expression in MV4:11 cells; assay: RNA-Seq; format: cell-based, human; conditions: MV4:11, 2 μM, 3 days
[8] = tested on: GDM-1 cells; assay: Proliferation assay; format: cell-based; conditions: Homo sapiens, GDM-1, 72 h
How it was run: as §1

[9] = tested on: HEL cells; assay: Proliferation assay; format: cell-based; conditions: Homo sapiens, 72 h
How it was run: as §1

[10] = tested on: SET-2 cells; assay: Proliferation assay; format: cell-based; conditions: Homo sapiens, SET-2, 72 h
How it was run: as §1

[11] = tested on: MA93 cells; assay: Proliferation assay; format: cell-based; conditions: Homo sapiens, 72 h
How it was run: as §2

[12] = tested on: MA93 Ras cells; assay: Proliferation assay; format: cell-based; conditions: Homo sapiens, MA9.3RAS, 72 h
How it was run: as §2

[13] = tested on: Molm13 cells; assay: Proliferation assay; format: cell-based; conditions: Homo sapiens, MOLM-13, 72 h
How it was run: as §1

[14] = tested on: THP-1 cells; assay: Proliferation assay; format: cell-based; conditions: Homo sapiens, THP-1, 72 h
How it was run: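 THP-1 cells were grown in RPMI-1640 with 0.05 mM 2-mercaptoethanol and 10% FBS. Cells were plated 5,000/well with ≥5 two-fold dilutions of test compound (top 50 μM, 0.1% DMSO final), in triplicate wells with ≥2 biological replicates.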

[15] = tested on: HL60 cells; assay: Proliferation assay; format: cell-based; conditions: Homo sapiens, HL-60, 72 h
How it was run: as §1

[16] = target: T1, WDR5 (Homo sapiens, UniProt P61964); assay: ChIP-Seq of WDR5; format: cell-based; conditions: MV4:11, 2 μM, 4 h
How it was run: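 MV4:11 cells at 10^6/ml were treated 4 h with 2 μM test compound, negative control or 0.1% DMSO. Cells were concentrated to 4 × 10^6/ml in PBS, fixed in 1% formaldehyde for 10 min at RT and quenched with 125 mM glycine. They were lysed in 1% SDS FA buffer. Sheared chromatin was diluted to 0.1% SDS and immunoprecipitated overnight at 4°C with anti-WDR5 (D9E1I or 429A) or IgG on BSA-blocked protein-A agarose. Peaks were compared by normalized average read counts.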

[17] = tested on: p53 turnover in MV4:11 cells; assay: Cycloheximide; format: cell-based, human; conditions: MV4:11, 2 μM, 24 h before CHX
How it was run: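 Before the cycloheximide chase, MV4:11 cells were pretreated 24 h with 2 μM test compound, 2 μM Nutlin-3 as comparator, or DMSO only. p53 was then followed by immunoblot.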

[18] = target: T1, WDR5; assay: 10-mer-Thr-FAM peptide TR-FRET competition assay; format: binding; conditions: relative to C3
[19] = tested on: ribosome protein gene expression in MV4:11 cells; assay: RT-qPCR quantification of RPG mRNA expression; format: cell-based, human; conditions: MV4:11, three days, 50 µM OICR-9429 (adjusted to relative GI50)
How it was run: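 Cells were lysed in Trizol and total RNA isolated on columns with DNase digestion. 1 μg RNA was reverse transcribed with MuLV reverse transcriptase in 20 μl, then diluted three-fold in nuclease-free water before qPCR.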

[20] = tested on: p53 and p21 protein levels in MV4:11 cells; assay: p53/p21 induction western blot; format: cell-based, human; conditions: MV4:11, 30 µM OICR-9429
How it was run: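 Treatment lasted 24 h with test compound or its negative control, at 2 μM in MV4:11 and 3 μM in Molm13. Comparators were 2 μM Nutlin-3 or 0.1% DMSO. Four million cells were PBS-washed and lysed 10 min on ice in Kischkel buffer. p53 and p21 were detected by western blot, with histone H3 as loading control.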

[21] = target: T1, WDR5; assay: ChIP-PCR of WDR5 binding; format: cell-based; conditions: MV4:11, 36 μM, 4 h
How it was run: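 MV4:11 cells were treated 4 h with 36 μM test compound, its negative control or DMSO. They were cross-linked in 0.75–1% formaldehyde for 10 min at RT and quenched with 125 mM glycine. Cells were lysed in SDS/Triton formaldehyde lysis buffer. Chromatin from 6 million cells was used per IP, with anti-WDR5 (D9E1I) or IgG, followed by low-salt, high-salt, LiCl and TE washes. Signal is % input, biological triplicate, SEM.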

[22] = target: T1, WDR5; assay: Subcellular fractionation, WDR5 western blot; format: cell-based; conditions: MV4:11, 36 μM, 4 h
[23] = tested on: gene body transcription in MV4:11 cells; assay: PRO-Seq; format: cell-based, human; conditions: MV4:11, 36 μM, 15, 30 or 60 min
How it was run: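 30 million MV4:11 cells were harvested 15, 30 or 60 min after test compound; 0.1% DMSO for 60 min was the reference. Cells were swollen on ice, lysed with 0.1% Triton/10% glycerol and Dounce-homogenized. Nuclei were stored at −80°C in 40% glycerol freezing buffer (2 × 10^7 nuclei/100 μl) and used for nuclear run-on. Beads were washed in high/medium/low salt; RNA was TRIzol-extracted.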

Compound | GI50 [1] [µM] | GI50 [3] [µM] | GI50 [4] [µM] | GI50 [5] [µM] | GI50 [6] [µM] | GI50 [9] [µM] | GI50 [10] [µM] | GI50 [11] [µM] | GI50 [12] [µM] | GI50 [13] [µM] | GI50 [14] [µM] | GI50 [15] [µM] | further results
Cc1nc(F)ccc1-c1cc(C(=O)NCc2ccc(Cl)c(Cl)c2)ccc1Cn1ccn(C)c1=N [Compound C6nc, N-(3,4-dichlorobenzyl)-3-(6-fluoro-2-methylpyridin-3-yl)-4-((2-imino-3-methyl-2,3-dihydro-1H-imidazol-1-yl)methyl)benzamide] | > 50 | 42 ± 9.02 | 26.2 ± 4.75 | 31.7 ± 2.45 | > 50 | > 50 | > 50 | 30.3 ± 5.94 | > 50 | > 50 | > 50 | > 50 | GI50 [2]: > 50 µM; effect on gene expression levels [7]: no significant effect on gene expression levels; GI50 [8]: > 50 µM; WDR5 binding events on chromatin [16]: little impact on WDR5 binding
COc1ccc(C2=N[C@@H](c3ccc(Cl)cc3)[C@@H](c3ccc(Cl)cc3)N2C(=O)N2CCNC(=O)C2)c(OC(C)C)c1 [nutlin-3, reference compound] | – | – | – | – | – | – | – | – | – | – | – | – | p53 turnover in CHX chase [17]: increased the stability of p53
COc1cc(CNC(=O)c2cccc(CNC3=NCCN3)c2F)cc(OC)c1 [Compound C3nc, 3-(((4,5-dihydro-1H-imidazol-2-yl)amino)methyl)-N-(3,5-dimethoxybenzyl)-2-fluorobenzamide] | > 50 | > 50 | > 50 | > 50 | > 50 | > 50 | > 50 | > 50 | > 50 | > 50 | > 50 | > 50 | binding to WDR5 of negative control [18]: reduced affinity
CN1CCN(c2ccc(-c3cccc(CN4CCOCC4)c3)cc2NC(=O)c2c[nH]c(=O)cc2C(F)(F)F)CC1 [OICR-9429, reference compound] | – | 31 | – | – | – | – | – | – | – | – | – | – | transcription of RPGs [19]: selectively inhibited the transcription of WDR5-bound RPGs; p53 and p21 protein induction [20]: induced both p53 and p21
COc1cc(CNC(=O)c2ccc(F)c(CNC3=NCCN3)c2)cc(OC)c1 [Compound C3, 3-(((4,5-dihydro-1H-imidazol-2-yl)amino)methyl)-N-(3,5-dimethoxybenzyl)-4-fluorobenzamide] | > 50 | – | 21.2 ± 2.11 | > 50 | 8.65 ± 0.989 | > 50 | > 50 | 22.1 ± 3.6 | > 50 | – | > 50 | > 50 | reduction in WDR5 binding at five loci [21]: > 10 fold; chromatin-bound WDR5 (P3 fraction) [22]: reduced the total amount of chromatin-bound WDR5; increase in transcription [23]: no instances in which C3 promoted an increase in transcription
